Consider 28 molecules from ChEMBL document CHEMBL1938288, “Discovery, synthesis, and pharmacological evaluation of spiropiperidine hydroxamic acid based derivatives as structurally novel histone deacetylase (HDAC) inhibitors” (J Med Chem, 2011).

The target of one series is Histone deacetylase. The series can be described thus: Inhibition of human HDAC in HeLa cell nuclear extracts using KI-104 Fluor de Lys as substrate by fluorescence assay. It is filed as protein assay. A digest of the protocol:
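HDAC activity from partially purified HeLa nuclear extracts, using a fluorogenic acetylated histone peptide (Fluor de Lys) as substrate. Replicates n ≥ 2, mean values reported.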

The subject of a further series is A549. The experiment in a line: Antiproliferative activity against human A549 cells after 72 hrs by CellTiter-Glo luminescent cell viability assay. It is filed as functional, cell-based. The following applies: A549, 72 h. A digest of the protocol: (§1)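 Cells in exponential growth exposed to a range of inhibitor concentrations for 72 h. CellTiter-Glo reagent added, mixed 2 min to lyse cells, luminescence read 10 min later. IC50 derived from the concentration–response. Replicates n ≥ 2, mean shown.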
(In ATP-based viability assays light output follows the ATP content of the culture.)

In another series the test system is K562. The experiment in a line: Antiproliferative activity against human K562 cells after 72 hrs by CellTiter-Glo luminescent cell viability assay. It is filed as functional, cell-based. Particulars: K562, 72 h. A digest of the protocol:
as §1

The next series concerns HCT-116. The series can be described thus: Antiproliferative activity against human HCT116 cells after 72 hrs by CellTiter-Glo luminescent cell viability assay. Format: functional, cell-based. Particulars: HCT-116, 72 h. A digest of the protocol:
as §1

Series [1] is described as follows: Oral bioavailability in mouse. Format: ADME, organism-based. The following applies: in vivo.
The nature of series [2]: Clearance in mouse. It is filed as ADME, organism-based. The following applies: in vivo.

Broadly, the IC50 is the midpoint of a concentration-inhibition curve. A low value points to greater potency. For orientation: bioavailability means dose-corrected exposure relative to a reference, in per cent. Read a low bioavailability as poor availability. The term clearance denotes a measure of how efficiently the substance is removed, as volume per time. A lower clearance goes with a low capacity for elimination.

Regarding `O=C(/C=C/c1ccc2c(c1)C(=O)CC1(CCNCC1)O2)NO`, the IC50 is 0.082 µM at Histone deacetylase, 2.72 µM with A549, 5.77 µM in the series on K562 and 1.59 µM in the series with HCT-116.
For `O=C(/C=C/c1ccc2c(c1)OC1(CCNCC1)CC2=O)NO`, in that order: 1.41 µM, 24.8 µM, more than 50 µM and 35.5 µM.
As to `CC(=O)N1CCC2(CC1)Oc1ccc(/C=C/C(=O)NO)cc1C2=O`, the IC50 against Histone deacetylase, in the series with A549, in the series with K562 and in the series with HCT-116 was more than 50 µM throughout.
`CC(=O)N1CCC2(CC1)CC(=O)c1cc(C(=O)NO)ccc1O2`: the IC50 on Histone deacetylase, in the series on A549, in the series with K562 and with HCT-116 was more than 50 µM throughout.
Regarding `O=C(/C=C/c1ccc2c(c1)C=CC1(CCN(Cc3ccccc3)CC1)O2)NO`, the IC50 against Histone deacetylase was found to be 1.19 µM; with A549, 4.7 µM; with K562, 3.27 µM; in the series with HCT-116, 3.51 µM.
On the same counts, the results for `CN1CCC2(CC1)Oc1ccc(/C=C/C(=O)NO)cc1C2=O` are 0.538 µM, 1.07 µM, 0.397 µM and 0.337 µM.
For `O=C(/C=C/c1ccc2c(c1)OC1(CCN(C(=O)c3ccccc3)CC1)CC2=O)NO`, in that order: 0.366 µM, 8.78 µM, 3.19 µM and 4.92 µM.
On the same counts, the results for `CCOC(=O)N1CCC2(CC1)Oc1ccc(/C=C/C(=O)NO)cc1C2=O` are 2.99 µM, 20.2 µM, 2.61 µM and 11.8 µM.
With `CC(=O)N1CCC2(CC1)CC(=O)c1ccc(/C=C/C(=O)NO)cc1O2`, the IC50 was 1.04 µM against Histone deacetylase, 11.3 µM in the series with A549, 6.08 µM in the series on K562 and 36 µM in the series on HCT-116.
`O=C(/C=C/c1cccc(S(=O)(=O)Nc2ccccc2)c1)NO` [BELINOSTAT] returned a bioavailability in series [1] of less than 10%. This molecule returned a clearance in series [2] of 193 mL/min/kg.
Regarding `CCOC(=O)N1CCC2(CC1)CC(=O)c1cc(/C=C/C(=O)NO)ccc1O2`, the IC50 is 0.14 µM against Histone deacetylase, 5.27 µM in the series with A549, 2.08 µM in the series on K562 and 2.14 µM with HCT-116.
For `O=C(/C=C/c1ccc2c(c1)C(=O)C1(CCN(C(=O)c3ccccc3)CC1)O2)NO`, in that order: 2.55 µM, 22.1 µM, 7.43 µM and 12.3 µM.
On the same counts, the results for `O=C(NO)c1ccc2c(c1)C(=O)CC1(CCN(C(=O)c3ccccc3)CC1)O2` are 29 µM, more than 50 µM, more than 50 µM and more than 50 µM.
`Cc1[nH]c2ccccc2c1CCNCc1ccc(/C=C/C(=O)NO)cc1` [PANOBINOSTAT] registered a bioavailability in series [1] of less than 10%. In series [2], this molecule displayed a clearance of 305 mL/min/kg.
Take `O=C(CCCCCCC(=O)Nc1ccccc1)NO` [VORINOSTAT]: in series [1], the bioavailability is less than 10%.
Turning to `CN1CCC2(CC1)CC(=O)c1ccc(/C=C/C(=O)NO)cc1O2`, the IC50 at Histone deacetylase came to 5.84 µM; in the series with A549, 3.76 µM; with K562, 4.5 µM; with HCT-116, 5.72 µM.
On to `CN1CCC2(CC1)CC(=O)c1cc(C(=O)NO)ccc1O2`, for which the half-inhibitory concentration (IC50) on Histone deacetylase, in the series with A549, in the series with K562 and with HCT-116 was more than 50 µM in each case.
As for `O=C(/C=C/c1ccc2c(c1)C(=O)CC1(CCN(C(=O)c3ccccc3)CC1)O2)NO`, the IC50 against Histone deacetylase worked out at 0.316 µM; with A549, 5.52 µM; in the series on K562, 1.65 µM; with HCT-116, 2.2 µM.
On the same counts, the results for `O=C(/C=C/c1ccc2c(c1)C(=O)C1(CCN(Cc3ccccc3)CC1)O2)NO` are 0.932 µM, 5.94 µM, 4.11 µM and 3.1 µM.
On the same counts, the results for `CCOC(=O)N1CCC2(CC1)CC(=O)c1ccc(/C=C/C(=O)NO)cc1O2` are 0.408 µM, 2.78 µM, 2.19 µM and 3.03 µM.
`O=C(/C=C/c1ccc2c(c1)CCC1(CCN(Cc3ccccc3)CC1)O2)NO`: the IC50 against Histone deacetylase was 9.02 µM; with A549, not below 50 µM; in the series on K562, 38.6 µM; in the series on HCT-116, 28.2 µM.
`O=C(/C=C/c1ccc2c(c1)C(O)CC1(CCN(Cc3ccccc3)CC1)O2)NO` (stereo not given): the IC50 against Histone deacetylase turned out to be 1.21 µM; with A549 it was 5.25 µM; with K562 it was 2.95 µM; in the series with HCT-116, 2.33 µM.
On the same counts, the results for `O=C(/C=C/c1ccc2c(c1)C(=O)C1(CCNCC1)O2)NO` are 0.221 µM, 1.09 µM, 1.69 µM and 0.832 µM.
For `CN1CCC2(CC1)CC(=O)c1cc(/C=C/C(=O)NO)ccc1O2`, in that order: 0.288 µM, 1.04 µM, 0.806 µM and 0.266 µM.
For `O=C(/C=C/c1ccc2c(c1)OC1(CCN(Cc3ccccc3)CC1)CC2=O)NO`, in that order: 2.173 µM, 12.2 µM, 8.94 µM and 8.41 µM.
As for `CC(=O)NC1CC2(CCN(Cc3ccccc3)CC2)Oc2ccc(/C=C/C(=O)NO)cc21` (stereo not given), the IC50 was 5.15 µM on Histone deacetylase, more than 50 µM in the series with A549, more than 50 µM in the series on K562 and 32.8 µM with HCT-116.
Consider `CC(=O)N1CCC2(CC1)CC(=O)c1cc(/C=C/C(=O)NO)ccc1O2`, for which the IC50 against Histone deacetylase turned out to be 0.641 µM; in the series with A549, 26.2 µM; in the series with K562, 9.37 µM; with HCT-116 it was 5.66 µM.
On the same counts, the results for `O=C(NO)c1ccc2c(c1)C(=O)CC1(CCN(Cc3ccccc3)CC1)O2` are 24 µM, 22 µM, 16 µM and 15 µM.
